From PubChem BioAssay
Activity calls are given as the source filed them.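 How the source made its calls, unless noted: active means potentiation averaged over duplicate wells exceeding buffer-only control mean by more than 3 SD; inactive means the rest.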

Tested on: not listed separately
Test: thallium flux activation in parental CHO cells, counter-screen for KCNQ1 potentiator project (AID 493006;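 active means duplicate-averaged activation above buffer control mean plus 5 SD of those controls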)
Conditions: parental CHO-K1 cells, FluxOR thallium flux, at 10 µM; stronger effect = higher value
Outline: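 Assay system: Untransfected host CHO-K1 cells with FluxOR thallium dye | Probe or stimulus: Potassium/thallium depolarization pulse | Schedule: Overnight 37 °C plating, 90 min RT dye, 20 min compound | Detection: Kinetic thallium-flux fluorescence | Read-out: Max-minus-min fluorescence over baseline, percent of buffer-to-R-L3 span | Benchmarks: Low control buffer, high control R-L3 activator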

SMILES	activation	outcome
Cc1sc2ncnc(SCC(=O)NC(=O)c3cccn3C)c2c1C	170% (active)	–
CC(C)C(NC(=O)Nc1ccccc1)C(=O)Nc1cccc(S(=O)(=O)N(C)C)c1 (stereo not drawn)	232% (active)	–
COc1ccc(S(=O)(=O)NCCCN2CCOCC2)cc1F	–	inactive
COC(=O)c1c(NC(=S)Nc2ccccc2Cl)sc(C)c1C	–	inactive
COc1cccc2sc(NNC(=O)C3COc4ccccc4O3)nc12 (stereo not drawn)	–	inactive
COc1ccc(/C=N/N=C2/NC(=O)C(c3ccccc3)S2)c(OC)c1 (stereo not drawn)	–	inactive
CCOC(=O)Cn1c(=S)[nH]c2c(oc3ccc(Cl)cc32)c1=O	226% (active)	–
O=C(CSc1cccc[n+]1[O-])c1cc(Cl)ccc1Cl	–	inactive
CC(/C=C1\SC(=S)N(c2ccc(C(=O)O)cc2)C1=O)=C\c1ccccc1	–	inactive
CCN(CC)c1ccc(Nc2cc3n(c(=O)n2)CCc2cc(OC)c(OC)cc2-3)cc1	–	inactive
Fc1ccc2nc(Nc3nc4c(F)cc(F)cc4s3)sc2c1	165% (active)	–
O=c1[nH]c(C(Cl)(Cl)Cl)nc2ccc3ccccc3c12	166% (active)	–
Cc1nn2c(c1-c1ccccc1)NC1=C(C(=O)CCC1)C2c1ccccc1 (stereo not drawn)	–	inactive
O=C(O)c1cnn(-c2ccccc2)c1-c1ccncc1	145% (active)	–
CN(C)CCCC1(O)c2ccccc2C=Cc2ccccc21	139% (active)	–
Cc1sc2nc(C(C)C)nc(SCC(=O)N3c4ccccc4CC3C)c2c1C (stereo not drawn)	164% (active)	–
COc1cc2c3nnc(-c4ccccc4)c-3cn(Cc3ccc(F)cc3)c2cc1OC	–	inactive
CCCN(CCC)CCNC(=O)Cn1cnc2sc(C)c(S(=O)(=O)N3CCOCC3)c2c1=O	–	inactive
Cc1c(-c2ccccc2)sc2nc[nH]c(=S)c12	307% (active)	–
CC(Sc1nnnn1-c1ccc(O)cc1)C(=O)NC1CCCCC1C (stereo not drawn)	–	inactive

SMILES	activation	outcome
Cc1ccccc1C(=O)Nc1nc(=S)ss1	250% (active)	–
CC(C)c1nc2oc3c(NCC4CCCO4)ncnc3c2c2c1COC(C)(C)C2 (stereo not drawn)	–	inactive
C=CCn1c(-c2cc(-c3ccc(C)cc3)nc3ccccc23)n[nH]c1=S	138% (active)	–
CSC(=S)N/N=C/c1ccc(N(C)C)cc1	–	inactive
O=C(NC(=S)N1CCN(c2ccc([N+](=O)[O-])cc2Cl)CC1)c1ccco1	–	inactive
CC(C)CSc1n[nH]c(=S)s1	–	inactive
CCCc1cc(=O)n2[nH]c(C)c(-c3ccc(Cl)cc3)c2n1	180% (active)	–
COc1ccccc1NC(=O)CCN1CCN(c2ccc(Cl)cc2)CC1	–	inactive
CCCn1c(NC(=O)CN2C(=O)NC3(CCCC3)C2=O)nc2ccccc21	–	inactive
CCOC(=O)c1n[nH]n2c1nc(=S)c1ccccc12	260% (active)	–
O=C(NN=C1CCCCCC1)c1cc(-c2ccccc2)nc2ccccc12	–	inactive
COc1ccc(C(=O)c2ccc(OC)c(N)c2)cc1N	162% (active)	–
COc1cc(OC)cc(C(=O)NC(=S)N2CCCCCC2)c1	–	inactive
COc1ccc(C(=O)N2CCC(N3CCN(c4ccccc4)CC3)CC2)cc1	–	inactive
CCc1ccc(NC(=O)CSc2nc3ccsc3c(=O)n2CCC(=O)O)cc1	148% (active)	–
CC(C)CC(=O)O/N=C1\C(=O)N(c2ccccc2)c2ccccc21	–	inactive
Cc1cc(/C=C2\SC(=Nc3ccc(F)cc3)NC2=O)c(C)n1-c1ccc(S(N)(=O)=O)cc1	–	inactive
Cc1nc(SC(C)C(=O)c2c(N)n(C)c(=O)n(C)c2=O)c2c(C)c(C)sc2n1 (stereo not drawn)	199% (active)	–
O=C(NC(=S)N1CCN(c2nc(-c3ccccc3)cs2)CC1)c1cncc(Br)c1	384% (active)	–

Target: Potassium voltage-gated channel subfamily KQT member 1 (Homo sapiens) (UniProt P51787)
Sequence (P51787 whole entry, looked up): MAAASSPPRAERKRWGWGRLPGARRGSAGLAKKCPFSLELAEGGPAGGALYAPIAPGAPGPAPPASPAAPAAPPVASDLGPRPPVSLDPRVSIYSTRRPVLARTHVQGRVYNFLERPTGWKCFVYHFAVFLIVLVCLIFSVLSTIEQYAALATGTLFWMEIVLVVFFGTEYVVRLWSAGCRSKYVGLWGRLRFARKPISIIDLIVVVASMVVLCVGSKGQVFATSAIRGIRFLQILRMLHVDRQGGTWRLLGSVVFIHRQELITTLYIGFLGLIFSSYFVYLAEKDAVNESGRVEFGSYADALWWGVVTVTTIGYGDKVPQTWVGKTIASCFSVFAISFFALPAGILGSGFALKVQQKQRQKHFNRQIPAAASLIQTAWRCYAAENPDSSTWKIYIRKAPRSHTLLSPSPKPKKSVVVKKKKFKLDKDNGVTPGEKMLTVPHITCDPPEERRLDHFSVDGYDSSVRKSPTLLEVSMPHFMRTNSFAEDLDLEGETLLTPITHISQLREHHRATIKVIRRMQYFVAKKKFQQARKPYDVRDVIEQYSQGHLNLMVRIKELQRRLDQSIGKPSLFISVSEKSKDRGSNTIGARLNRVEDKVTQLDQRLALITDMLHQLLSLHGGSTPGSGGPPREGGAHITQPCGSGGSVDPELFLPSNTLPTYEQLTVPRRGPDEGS
Test: KCNQ1 potassium channel potentiators, confirmation, FluxOR thallium flux, CHO cells, duplicates (AID 493007);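 on outcome: cells depolarized by a potassium plus thallium sulfate stimulus after compound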
Conditions: KCNQ1 cell line, FluxOR thallium flux fluorescence, at 10 µM; stronger effect = higher value, % of reference activator effect, buffer zero
Outline: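 Material: KCNQ1-expressing CHO cell line; Incubation: FluxOR dye loading 90 min, compound exposure 20 min, room temperature; Detection: FluxOR Tl+ flux fluorescence, 10 s baseline plus 110 s recording; Read-out: percent activation between buffer and R-L3 responses; Control set: buffer-only wells as 0% and R-L3 activator as 100%; Replication: duplicate wells per compound.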

SMILES	potentiation	outcome
Cc1sc2ncnc(SCC(=O)NC(=O)c3cccn3C)c2c1C	28.5% (active)	–
CC(C)C(NC(=O)Nc1ccccc1)C(=O)Nc1cccc(S(=O)(=O)N(C)C)c1 (stereo not drawn)	67.5% (active)	–
COc1ccc(S(=O)(=O)NCCCN2CCOCC2)cc1F	–	inactive
COC(=O)c1c(NC(=S)Nc2ccccc2Cl)sc(C)c1C	–	inactive
COc1cccc2sc(NNC(=O)C3COc4ccccc4O3)nc12 (stereo not drawn)	–	inactive
COc1ccc(/C=N/N=C2/NC(=O)C(c3ccccc3)S2)c(OC)c1 (stereo not drawn)	–	inactive
CCOC(=O)Cn1c(=S)[nH]c2c(oc3ccc(Cl)cc32)c1=O	36% (active)	–
O=C(CSc1cccc[n+]1[O-])c1cc(Cl)ccc1Cl	–	inactive
CC(/C=C1\SC(=S)N(c2ccc(C(=O)O)cc2)C1=O)=C\c1ccccc1	–	inactive
CCN(CC)c1ccc(Nc2cc3n(c(=O)n2)CCc2cc(OC)c(OC)cc2-3)cc1	–	inactive
Fc1ccc2nc(Nc3nc4c(F)cc(F)cc4s3)sc2c1	74% (active)	–
O=c1[nH]c(C(Cl)(Cl)Cl)nc2ccc3ccccc3c12	50% (active)	–
Cc1nn2c(c1-c1ccccc1)NC1=C(C(=O)CCC1)C2c1ccccc1 (stereo not drawn)	–	inactive
O=C(O)c1cnn(-c2ccccc2)c1-c1ccncc1	84% (active)	–
CN(C)CCCC1(O)c2ccccc2C=Cc2ccccc21	29% (active)	–
Cc1sc2nc(C(C)C)nc(SCC(=O)N3c4ccccc4CC3C)c2c1C (stereo not drawn)	47.5% (active)	–
COc1cc2c3nnc(-c4ccccc4)c-3cn(Cc3ccc(F)cc3)c2cc1OC	–	inactive
CCCN(CCC)CCNC(=O)Cn1cnc2sc(C)c(S(=O)(=O)N3CCOCC3)c2c1=O	–	inactive
Cc1c(-c2ccccc2)sc2nc[nH]c(=S)c12	130% (active)	–
CC(Sc1nnnn1-c1ccc(O)cc1)C(=O)NC1CCCCC1C (stereo not drawn)	–	inactive

SMILES	potentiation	outcome
Cc1ccccc1C(=O)Nc1nc(=S)ss1	72% (active)	–
CC(C)c1nc2oc3c(NCC4CCCO4)ncnc3c2c2c1COC(C)(C)C2 (stereo not drawn)	–	inactive
C=CCn1c(-c2cc(-c3ccc(C)cc3)nc3ccccc23)n[nH]c1=S	108% (active)	–
CSC(=S)N/N=C/c1ccc(N(C)C)cc1	–	inactive
O=C(NC(=S)N1CCN(c2ccc([N+](=O)[O-])cc2Cl)CC1)c1ccco1	–	inactive
CC(C)CSc1n[nH]c(=S)s1	–	inactive
CCCc1cc(=O)n2[nH]c(C)c(-c3ccc(Cl)cc3)c2n1	23% (active)	–
COc1ccccc1NC(=O)CCN1CCN(c2ccc(Cl)cc2)CC1	–	inactive
CCCn1c(NC(=O)CN2C(=O)NC3(CCCC3)C2=O)nc2ccccc21	–	inactive
CCOC(=O)c1n[nH]n2c1nc(=S)c1ccccc12	54.5% (active)	–
O=C(NN=C1CCCCCC1)c1cc(-c2ccccc2)nc2ccccc12	–	inactive
COc1ccc(C(=O)c2ccc(OC)c(N)c2)cc1N	38.5% (active)	–
COc1cc(OC)cc(C(=O)NC(=S)N2CCCCCC2)c1	48% (active)	–
COc1ccc(C(=O)N2CCC(N3CCN(c4ccccc4)CC3)CC2)cc1	–	inactive
CCc1ccc(NC(=O)CSc2nc3ccsc3c(=O)n2CCC(=O)O)cc1	33% (active)	–
CC(C)CC(=O)O/N=C1\C(=O)N(c2ccccc2)c2ccccc21	–	inactive
Cc1cc(/C=C2\SC(=Nc3ccc(F)cc3)NC2=O)c(C)n1-c1ccc(S(N)(=O)=O)cc1	–	inactive
Cc1nc(SC(C)C(=O)c2c(N)n(C)c(=O)n(C)c2=O)c2c(C)c(C)sc2n1 (stereo not drawn)	86% (active)	–
O=C(NC(=S)N1CCN(c2nc(-c3ccccc3)cs2)CC1)c1cncc(Br)c1	223% (active)	–
